36 sequences from the array DNA melting data of Ke et al. (doi:10.1101/2024.01.08.574731) can be followed below.

Data set [1] is described as follows: melting temperature; fluorescence melt of hairpins on a sequencing array, two-state fit, raised by 9.35 °C to match UV melts. The note with it: sodium 0.088 M. In outline: (§1)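 Bootstrapped two-state fits yielded melting temperature and folding enthalpy for library hairpins. Cy3 fluorescence, with annealed Cy3 and quencher oligos, was imaged on a sequenced MiSeq flow cell in 50 mM Na-HEPES pH 8.0, 25 mM NaCl in 2.5 °C steps up to 60 °C, and normalised to pre-quench Cy3 and to control constructs. Four replicates were combined by inverse variance, and fitted temperatures were raised by 9.35 °C to match UV melts.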

Data set [2] can be described thus: folding enthalpy; higher = less favourable; fluorescence melt of hairpins on a sequencing array, two-state fit. The note with it: sodium 0.088 M. In a few lines: as §1

As to GGGAAGCGAAAGCTACCC (((.(((....))).))), the Tm in data set [1] came out at 59.3 °C. In data set [2], the folding enthalpy is -30.7 kcal/mol.

With GGGAAGCGAAAGCTCCC (((.(((....)))))), the Tm in data set [1] was 59.7 °C. Further, the folding enthalpy in data set [2] is -38.7 kcal/mol.

Consider GGGAAGGAAACTTCCC ((((((....)))))), for which, in data set [1], the Tm stood at 58.1 °C. The folding enthalpy in data set [2] is -31.8 kcal/mol.

With GGGAATGGAAACATTCTC (.(((((....))))).), the Tm in data set [1] was 44.9 °C. Also, the folding enthalpy in data set [2] was -24.2 kcal/mol.

Consider GGGAATGGAAACGTTTCC ((.((.(....).)).)), for which, in data set [1], the Tm is 34.3 °C. Besides, the folding enthalpy in data set [2] was -15.3 kcal/mol.

For GGGACAACGAAAGTTCCC (((..(((....)))))), the Tm in data set [1] came to 39.4 °C. Moreover, the folding enthalpy in data set [2] is -22.4 kcal/mol.

As to GGGACACGAAAGTGCCC (((.(((....)))))), the Tm in data set [1] came to 60.9 °C. In addition, the folding enthalpy in data set [2] is -24.1 kcal/mol.

Turning to GGGACAGAAATGTCCC ((((((....)))))), in data set [1], the Tm came to 64.1 °C. Also, the folding enthalpy in data set [2] is -29.3 kcal/mol.

With GGGACCGAAAGGTATCCC ((((((....)))..))), in data set [1], the Tm was 47.7 °C. In addition, the folding enthalpy in data set [2] was -18.1 kcal/mol.

As for GGGACCGAAAGGTGCCC ((((((....))).))), the Tm in data set [1] came out at 61 °C. In addition, the folding enthalpy in data set [2] is -17.7 kcal/mol.

Consider GGGACCGAAAGGTGGCCC ((((((....)))..))), for which, in data set [1], the Tm came to 45.5 °C. Besides, in data set [2], the folding enthalpy was -19 kcal/mol.

Turning to GGGACCGAAAGGTTCCC ((((((....))).))), the Tm in data set [1] turned out to be 60.4 °C. In addition, the folding enthalpy in data set [2] is -26.7 kcal/mol.

Consider GGGACGCCGAAAGGCCCC (((..(((....)))))), for which the Tm in data set [1] was determined as 45.4 °C. In addition, the folding enthalpy in data set [2] is -13.7 kcal/mol.

GGGACGGGAAACCGTCTC (.(((((....))))).): in data set [1], the Tm is 56.5 °C. The folding enthalpy in data set [2] is -20.2 kcal/mol.

As to GGGACTCCGAAAGGACCC (((..(((....)))))), the Tm in data set [1] came to 41.5 °C. Further, in data set [2], the folding enthalpy is -16 kcal/mol.

For the sequence GGGACTGAAAAGTCCC ((((((....)))))), in data set [1], the Tm worked out at 68.3 °C. The folding enthalpy in data set [2] was -33.7 kcal/mol.

Consider GGGACTGGAAACAGTCCC (((((((....))))))), for which the Tm in data set [1] was determined as 69 °C. Moreover, the folding enthalpy in data set [2] is -37.8 kcal/mol.

Consider GGGACTGGAAACGGTCCC (((((.(....).))))), for which the Tm in data set [1] was found to be 57.6 °C. The folding enthalpy in data set [2] was -44.6 kcal/mol.

For GGGACTGGAAACGGTCTC (.(((.(....).))).), the Tm in data set [1] stood at 37.4 °C. Further, the folding enthalpy in data set [2] is -23.1 kcal/mol.

Regarding GGGAGACGAAAGTCCCCC (((.(((....))).))), the Tm in data set [1] came to 58.8 °C. For the same sequence, the folding enthalpy in data set [2] was -28.8 kcal/mol.

As for GGGAGAGGAAACTCTTCC ((.((((....)))).)), the Tm in data set [1] was found to be 45.5 °C. Moreover, the folding enthalpy in data set [2] was -30.7 kcal/mol.

Consider GGGAGCACGAAAGTGCCC (((..(((....)))))), for which the Tm in data set [1] was 59.1 °C. In data set [2], the folding enthalpy was -10.6 kcal/mol.

With GGGAGCGAAAGCTAGCCC ((((((....)))..))), the Tm in data set [1] worked out at 42.7 °C. The folding enthalpy in data set [2] is -14.2 kcal/mol.

Turning to GGGAGCGAAAGCTCGCCC ((((((....)))..))), the Tm in data set [1] was 52.7 °C. Besides, the folding enthalpy in data set [2] was -11.6 kcal/mol.

In the case of GGGAGCGAAAGCTGTCCC ((((((....)))..))), the Tm in data set [1] was found to be 45.6 °C. Moreover, the folding enthalpy in data set [2] is -17.2 kcal/mol.

Regarding GGGAGCGAAAGCTTGCCC ((((((....)))..))), the Tm in data set [1] worked out at 39.4 °C. The folding enthalpy in data set [2] was -12.2 kcal/mol.

Turning to GGGAGGAAACTCCC (((((....))))), in data set [1], the Tm was 56 °C. Also, the folding enthalpy in data set [2] is -33.5 kcal/mol.

GGGAGGCCGAAAGGCCCC (((..(((....)))))): the Tm in data set [1] is 56.6 °C. Further, the folding enthalpy in data set [2] is -9.7 kcal/mol.

On to GGGAGTACGAAAGTACCC (((..(((....)))))), for which, in data set [1], the Tm was found to be 51.3 °C. For the same sequence, the folding enthalpy in data set [2] was -13.1 kcal/mol.

In the case of GGGAGTCGAAAGACCCCC (((.(((....))).))), the Tm in data set [1] was determined as 59.3 °C. The folding enthalpy in data set [2] was -37.3 kcal/mol.

As to GGGAGTGGAAACGCTCCC (((((.(....).))))), the Tm in data set [1] came out at 58 °C. In data set [2], the folding enthalpy is -38.9 kcal/mol.

Take GGGAGTGGAAACGTTCCC ((((..(....)..)))): the Tm in data set [1] came to 36.2 °C. Also, the folding enthalpy in data set [2] was -16.5 kcal/mol.

In the case of GGGAGTTCGAAAGAACCC (((..(((....)))))), the Tm in data set [1] turned out to be 47.9 °C. Further, the folding enthalpy in data set [2] is -18.2 kcal/mol.

Regarding GGGATACGAAAGTACCC (((.(((....)))))), the Tm in data set [1] turned out to be 51.2 °C. In data set [2], the folding enthalpy was -27.4 kcal/mol.

For the sequence GGGATAGGAAACTATCCC (((((((....))))))), the Tm in data set [1] was 59.2 °C. The folding enthalpy in data set [2] is -42.8 kcal/mol.

As to GGGATAGGAAACTGTCCC ((((.((....)).)))), the Tm in data set [1] turned out to be 49.4 °C. Further, the folding enthalpy in data set [2] was -35.9 kcal/mol.
